Where two headings read alike, the source gives them in different places.
How the values were obtained:
Leukemia = test: NCI 60 cell panel, five-concentration assay, leukemia subpanel; format: cell-based; conditions: total growth inhibition; 48 h exposure
NSCLC = test: NCI 60 cell panel, five-concentration assay, NSCLC subpanel; format: cell-based; conditions: total growth inhibition; 48 h exposure
Colon = test: NCI 60 cell panel, five-concentration assay, colon subpanel; format: cell-based; conditions: total growth inhibition; 48 h exposure
CNS = test: NCI 60 cell panel, five-concentration assay, CNS subpanel; format: cell-based; conditions: total growth inhibition; 48 h exposure
Melanoma = test: NCI 60 cell panel, five-concentration assay, melanoma subpanel; format: cell-based; conditions: total growth inhibition; 48 h exposure
Ovarian = test: NCI 60 cell panel, five-concentration assay, ovarian subpanel; format: cell-based; conditions: total growth inhibition; 48 h exposure
Renal = test: NCI 60 cell panel, five-concentration assay, renal subpanel; format: cell-based; conditions: total growth inhibition; 48 h exposure
Prostate = test: NCI 60 cell panel, five-concentration assay, prostate subpanel; format: cell-based; conditions: total growth inhibition; 48 h exposure
Breast = test: NCI 60 cell panel, five-concentration assay, breast subpanel; format: cell-based; conditions: total growth inhibition; 48 h exposure
full NCI 60 cell panel = conditions: for GI50: read-out: GI50 MG-MID (mean GI50)
[1] = tested on: MCF-7 breast cancer cells; test: Growth and death of MCF-7 cells; format: cell-based, human; conditions: 200 nM, viable cells counted daily
In short: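 MCF-7 cells grown in RPMI 1640 with 10% FBS and 2 mM L-glutamine at 37°C, 5% CO2. Plated at 2×10^4 cells/cm2; compound added 24 h later from 10 mmol/L DMSO working solutions, with DMSO-only controls. Cells harvested with 0.11% trypsin/0.02% EDTA and counted; viability by trypan blue exclusion. Treated vs control compared by Student t-test, P<0.05.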

p53 = test: Western blotting of p53 in MCF-7 cells; format: cell-based, human; conditions: 5 μM, 20 h
ERK1/2 = test: Western blotting of ERK1/2 phosphorylation in MCF-7 cells; format: cell-based, human; conditions: 5 μM, 20 h
In short: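 MCF-7 cells treated 20 h, then collected in 20 mM HEPES pH 7.5 with 5 mM DTT, 2 mM EDTA, 0.1% CHAPS, 0.1% Triton X-100 and protease inhibitors, and freeze-thawed twice. Extracts run on SDS-PAGE at 80 μg protein/lane and immunoblotted for total and phosphorylated ERK1/2 and Akt, p53, p21 and β-actin. Blots representative of at least three experiments.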

[2] = tested on: female athymic nude mouse; conditions: in vivo, ip
[3] = calculated panel mean, 48 h exposure
[4] = read-out: LC50 MG-MID (mean LC50), calculated panel mean, 48 h exposure

SMILES	TGI Leukemia (Leukemia) [µM]	TGI NSCLC (NSCLC) [µM]	TGI Colon (Colon) [µM]	TGI CNS (CNS) [µM]	TGI Melanoma (Melanoma) [µM]	TGI Ovarian (Ovarian) [µM]	TGI Renal (Renal) [µM]	TGI Prostate (Prostate) [µM]	TGI Breast (Breast) [µM]	CC50 (full NCI 60 cell panel) [µM]	TGI MG-MID (mean TGI) (full NCI 60 cell panel; [3]) [µM]	GI50 (full NCI 60 cell panel; [3]) [nM]	CC50 (full NCI 60 cell panel; [4]) [µM]	effect on MCF-7 cell growth (total cell number) [1]	p53 expression (p53)	ERK phosphorylation (ERK1/2)	maximum tolerated dose (MTD) [2] [mg/kg]
COc1cc2c(/C=C3/C(=O)N(C)c4ccccc43)c(Cl)n(C)c2cc1C [Compound 13]	4.07	33.11	8.51	4.47	14.13	18.20	10.23	10.00	13.18	77.6	11.48	320					
COc1cc2c(/C=C3/C(=O)Nc4ccc(Br)cc43)c(Cl)[nH]c2cc1C [Compound 4]	6.17	14.13	6.76	8.91	9.55	8.13	10.96	7.94	10.47	39.8	9.33						
COc1cc2c(/C=C3/C(=O)Nc4ccc(N(C)C)cc43)c(Cl)n(C)c2cc1C [Compound 10]	44.67	91.20	70.79	60.26	67.61	77.62	69.18	97.72	54.95		67.61		97.7				
COc1cc2c(cc1C)N(C)C(=O)/C2=C/c1c(Cl)[nH]c2ccccc12 [Compound 16]	7.41	12.30	9.33	7.59	18.20	11.75	12.88	21.38	8.32		10.96	450		initially decreased cell proliferation, however after 24 h, the cells recovered and started to grow	caused a p53 increase	decreased ERK phosphorylation	100
COc1cc2c(cc1C)NC(=O)/C2=C/c1c(Cl)n(C)c2cc(C)c(OC)cc12 [Compound 8]	60.26	97.72	87.10	87.10	45.71	91.20		97.72	77.62		77.62	24000	91.2				
COc1cc2c(/C=C3/C(=O)Nc4cc(Cl)ccc43)c(Cl)[nH]c2cc1C [Compound 7]	4.79	11.48	3.55	4.37	11.48	14.79	7.08	5.25	2.63		6.61	210					
COc1ccc2c(c1)/C(=C\c1c(Cl)[nH]c3ccc(N(C)C)cc13)C(=O)N2 [Compound 20]	10.23	15.49	9.55	7.94	15.49	15.14	13.80	19.05	8.51	49	12.02	2290					

Reference: PMC2920599 (Journal of medicinal chemistry, 2010)
